These results are taken from ChEMBL document CHEMBL4513216, “Probing the Open Global Health Chemical Diversity Library for Multistage-Active Starting Points for Next-Generation Antimalarials” (ACS Infect Dis, 2020).

Molecules are shown by their SMILES.

A short description of the data set: Toxicity liver stage against HepG2, at 10uM. Further details: test concentration 10 uM, cell line HepG2-A16-CD81EGFP. The conditions noted are these: human, HepG2-A16-CD81EGFP cells; read-out: INHIBITION
The class given is cell-based. The method, boiled down:
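Uninfected HepG2-A16-CD81EGFP cells, 3 × 10^3 per well, 1536-well, plated on prespotted compound at 10 μM final, parasite-free screening media added to match infected plates; puromycin 10 μM positive, DMSO 0.5% negative; run in parallel with 48 h PbLuc assay at 37 °C, 5% CO2; viability by CellTiter-Glo luminescence, normalized to controls.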
As for `CS(=O)(=O)N1CCN(C(=O)CN2CCCc3c(F)cc(F)cc32)CC1`, the cytotoxicity at 10 µM is -1.52%. For the compound `Cc1nc(C)c(CN2CCOC[C@H](Oc3cnccn3)C2)s1`, the cytotoxicity at 10 µM is -5.33%. In the case of `Cn1cnc2cc(NC(=O)c3n[nH]c4c3CCC4)ccc21`, the cytotoxicity at 10 µM was -0.806%. Then `O=C(c1nnn(-c2ccc(F)cc2)n1)N(CCO)Cc1ccccc1`, with 1.56%; and `CCCc1cc(C(=O)Nc2nc(SC)ns2)n(C)n1`, with 8.49%. As for `Cc1c[nH]nc1C1CCN(C(=O)CC2CCCC2)C1` (centres undefined), the cytotoxicity at 10 µM is -4.15%.

For the compound `Brc1cccc(-c2noc(C3COCCO3)n2)c1` (centres undefined), the cytotoxicity at 10 µM came out at 8.71%.

As to `COc1cccc(C(=O)Nc2ccc(OCCC(N)=O)cc2)c1OC`, the cytotoxicity at 10 µM came out at 4.19%. Then `CCOc1ccc(NC(=O)c2cccc(OC)c2OC)cc1`, with 1.64%. As to `Cc1csc(-c2ccc(NC(=O)N3CCOCC3)cc2)n1`, the cytotoxicity at 10 µM is -9.2%.

For `CCN(CC(C)C#N)C(=O)c1cccc(COc2ccc(C)nc2)c1` (centres undefined), the cytotoxicity at 10 µM was 5.8%. On to `CC(=O)Nc1cc(-c2cccc(F)c2F)n[nH]1`, for which the cytotoxicity at 10 µM was -0.305%. For the compound `CN(CC(=O)Nc1ccccc1)C(=O)CN(C)c1ccc(Cl)cn1`, the cytotoxicity at 10 µM was -1.83%. Then `Cn1cc(N2CCN(c3ccc(C#N)cc3F)CC2=O)cn1`, with -2.14%. In the case of `NC(=O)NC1(C(=O)N2CCc3c(Cl)cccc3C2)CCCCC1` it was -3.45%; in that of `CC(C)(C)NC(=O)c1cnc2n1CCCC2`, -3.32%. Then `Cc1ccc(F)c(CNc2ccn(CCC(N)=O)n2)c1`, with -4.75%; and `O=C(c1csnn1)N1CCc2ccccc21`, with 5.35%; and `CCC(CC)(CNC(=O)OC(C)(C)C)NC(=O)C1CC1`, with -0.708%. With `Cc1cnn(CCNC(C)C(=O)Nc2ccc(Cl)cn2)c1` (centres undefined), the cytotoxicity at 10 µM amounted to 0.858%. In the case of `Cc1cnn(CCNCC(=O)Nc2ccc(Cl)cn2)c1` it was 1.93%. `Cc1ocnc1C(=O)Nc1ccc(-c2nnc(N(C)C)o2)cc1`: the cytotoxicity at 10 µM was 5.49%. As for `N#Cc1cccc(OCc2ccoc2C(=O)N2CCCCC2)c1`, the cytotoxicity at 10 µM was -6.57%.

For the compound `CSCc1cc(F)ccc1CNC(=O)N1CCCC1`, the cytotoxicity at 10 µM was 5.58%. For the compound `Cc1noc(C)c1C(=O)NCCN1CCN(c2ccccc2)CC1`, the cytotoxicity at 10 µM was -10.8%.

As for `COC1CCN(C(=O)c2csc(-c3ccccc3F)n2)CC1`, the cytotoxicity at 10 µM is -5.6%. `CCc1nc(CCNC(=O)NC2CCSCC2)cs1`: the cytotoxicity at 10 µM was -5.55%. Turning to `CCn1cnnc1C1CCN(C(=O)CC(C)n2cccc2)CC1` (centres undefined), the cytotoxicity at 10 µM was -1.49%. In the case of `Cc1ccccc1-n1cnnc1SCC(=O)NCC1CCCO1` (centres undefined), the cytotoxicity at 10 µM is -1.15%.

In the case of `CCCNC(=O)CNc1cc(C(=O)NCC(F)(F)F)cc(F)c1C`, the cytotoxicity at 10 µM is 10%.

Take `CCc1nsc(N2CCN(CC(=O)Nc3c(C)n[nH]c3C)CC2)n1`: the cytotoxicity at 10 µM was -3.63%. Regarding `CCC1CN(Cc2c(O)ccc3oc4c(c23)CCCC4)CCO1` (centres undefined), the cytotoxicity at 10 µM worked out at 2.03%.

`O=C(CCNc1ncccn1)NCc1cccc(OC(F)F)c1`: the cytotoxicity at 10 µM is -1.75%. Consider `Cc1nn(C)c(N2CCOCC2)c1CNCC1CCS(=O)(=O)C1` (centres undefined), for which the cytotoxicity at 10 µM was -2.09%. Then `CCCOc1cccc(NC(=O)NC2CCc3nc(C)nn3C2)c1` (centres undefined), with -1.65%.

As to `O=C(c1cn(-c2cccc(Cl)c2F)nn1)N1CCCSCC1`, the cytotoxicity at 10 µM worked out at 3.98%. For the compound `N#Cc1cccc(CNC(=O)C2=NN(c3ccccc3)C(=O)CN2)c1`, the cytotoxicity at 10 µM is -3.44%.

Consider `Cc1cc(C)n(-c2ccc(N3CCC4(CC3)OCCO4)nc2)n1`, for which the cytotoxicity at 10 µM is -4.84%.

Take `O=C(CSc1ccc2c(c1)OCCO2)NS(=O)(=O)c1cccs1`: the cytotoxicity at 10 µM is -3.13%.

On to `NC(=O)CN1CCCN(C(=O)c2ccn(-c3ccc(F)cc3)n2)CC1`, for which the cytotoxicity at 10 µM was -5.69%. Turning to `O=C(CSc1ccc2c(c1)OCCO2)NS(=O)(=O)c1cccnc1`, the cytotoxicity at 10 µM was -5.72%.

Consider `O=C(CSc1ccc2c(c1)OCCO2)NS(=O)(=O)c1ccccc1`, for which the cytotoxicity at 10 µM is -2.56%.

For `COc1cc(NC(=O)c2cscn2)ncn1`, the cytotoxicity at 10 µM worked out at 3.12%. In the case of `CCN1CCN(CCC(=O)NC2CC(c3cccc(Cl)c3)C2)CC1` (centres undefined) it was -7.37%. `CCc1nc(C2CCCN(c3ncccn3)C2)no1` (centres undefined): the cytotoxicity at 10 µM is -0.996%. In the case of `COCCN1CCN(CC(=O)N(C)Cc2ccc(F)cc2)CC1C` (centres undefined) it was -145%.

`CN(C)C(=O)c1csc(-c2ccoc2)n1`: the cytotoxicity at 10 µM is -1.13%.

With `OCC1(CNC2CCc3cc4c(cc32)OCCO4)CC1` (centres undefined), the cytotoxicity at 10 µM is -3.37%. With `Cc1sc2nc(SC(C)c3nc(C(C)(C)C)no3)nc(N)c2c1C` (centres undefined), the cytotoxicity at 10 µM was -1.13%. Then `CC(C)N(C(=O)c1csc(-c2ccoc2)n1)C1CCOCC1`, with -1.18%; and `Cc1n[nH]c(C2CN(Cc3ncc(C(C)C)o3)CCO2)n1` (centres undefined), with -6.32%; and `CN(CC1CCC1)C(=O)c1ccc(-c2nc(C3CC3)n[nH]2)cc1`, with -3.26%. In the case of `O=S1(=O)CCC(c2nc(-c3cccc(Br)c3)no2)C1` (centres undefined) it was 7.51%; in that of `COc1ccc(C(C)Nc2ncc(C(N)=O)cc2Cl)cc1F` (centres undefined), 5.37%. Consider `O=C(CC1CCCO1)Nc1ccc2c(ccn2CCN2CCOCC2)c1` (centres undefined), for which the cytotoxicity at 10 µM was found to be 2.55%. In the case of `Cc1cc(CS(=O)(=O)NCC2CCCCC2)on1` it was -18.7%. In the case of `O=C(COCc1ccccc1Cl)N1CCN(c2ncccn2)CC1` it was 6.43%. On to `CCCC(Cn1cnc(-c2ccccc2)c1-c1cncn1CC)N(C)C` (centres undefined), for which the cytotoxicity at 10 µM came to 7.59%. For `CSCCC(=O)N1CCc2c(ncnc2N2CCOCC2)C1`, the cytotoxicity at 10 µM was -4.88%. As to `CN1CCN(CCn2cnc3c(F)cccc3c2=O)CC1`, the cytotoxicity at 10 µM is -1.67%. For `O=C(c1cnccn1)N1CCCC(Cn2cc(C3CC3)nn2)C1` (centres undefined), the cytotoxicity at 10 µM was -5.9%.

Take `COc1ccccc1Oc1ncccc1CNC(=O)C(C)CN` (centres undefined): the cytotoxicity at 10 µM is 0.884%. Consider `COCc1noc(-c2ccc(N(C)Cc3nccs3)nc2)n1`, for which the cytotoxicity at 10 µM was -1.57%.

As for `Cc1cccc(C2CCCN(C(=O)CN3CCOC3=O)C2)c1` (centres undefined), the cytotoxicity at 10 µM was -2.82%.

As for `CC(C)Cc1cn(C2CCN(C(C)CC3CC3)CC2)nn1` (centres undefined), the cytotoxicity at 10 µM was -2.9%. Take `CCCn1ncc(C(=O)N2CCN(C3CCSCC3)CC2)c1C`: the cytotoxicity at 10 µM was -148%. Then `Cc1ncc(CO)c(CN2CCCC2c2nc3c(C)cccc3[nH]2)c1O` (centres undefined), with 0.414%; and `NC1CCCc2nc(-c3ccccc3)ncc21` (centres undefined), with 4.93%. Consider `COCCOCC(=O)N1CCC(c2ccccc2F)C1` (centres undefined), for which the cytotoxicity at 10 µM is -6.45%. Consider `O=C(CCc1nc(Cl)n[nH]1)N1CCC2(CCCN(CC3CCC3)C2=O)C1` (centres undefined), for which the cytotoxicity at 10 µM is -5.3%. `Cc1nc(C(C)C)sc1C(=O)N(C)CCCc1cnn(C)c1`: the cytotoxicity at 10 µM was -4.6%. Take `O=C(c1cnccn1)N1CCCC(Cn2cc(C3CCCC3)nn2)C1` (centres undefined): the cytotoxicity at 10 µM is -4.86%. In the case of `O=C1CCC2(CCCN(C(=O)c3ccc[nH]3)C2)CN1Cc1cccnc1` (centres undefined) it was 9.88%. In the case of `CCN(C)CC(C)Cn1cnc(-c2ccccc2)c1C` (centres undefined), the cytotoxicity at 10 µM was -3.06%. On to `Cc1cc(N2Cc3cnn(CCO)c3C2)nc(-c2ccccc2O)n1`, for which the cytotoxicity at 10 µM is -162%. As for `O=C(Nc1ccc(-c2nc3c([nH]2)CCNC3)cc1)N1CCCC1`, the cytotoxicity at 10 µM was -4.36%.

For `CCOc1ccc(-c2ccc3c(c2)OCO3)cc1C(N)=O`, the cytotoxicity at 10 µM was 5.17%.

As for `Cc1cc(-c2nc(-c3ccccn3)nn2C2CCN(C)CC2)nc(C)n1`, the cytotoxicity at 10 µM is -3.14%. In the case of `CN(CCC(O)c1ccccc1)c1cc(N2CCOCC2)ncn1` (centres undefined) it was -148%; in that of `O=c1c2cccc(F)c2ncn1CCN1CCOCC1`, 2.53%. As for `CCNC(=O)c1ccnc(CC2COc3c(cccc3OC)C2)c1` (centres undefined), the cytotoxicity at 10 µM came out at 0.441%. Take `O=C(N[C@H]1COC[C@@H]1N1CCCC1)c1c[nH]nc1C1CCCCC1`: the cytotoxicity at 10 µM is -5.59%. For the compound `O=C(NCCCc1ccco1)c1ccc(N2CCOCC2)cc1`, the cytotoxicity at 10 µM was -5.54%. On to `O=C(CCC(=O)N1CCC(Cc2ccc(CO)cc2)C1)c1ccccc1` (centres undefined), for which the cytotoxicity at 10 µM was found to be 0.727%.

Take `Cc1ccsc1CNC(=O)NC(C)c1ccc2c(c1)CCC(=O)N2` (centres undefined): the cytotoxicity at 10 µM came to 5.31%. Take `Fc1ccc(-c2nnc(CN3CCCC(Cn4cncn4)C3)o2)cc1` (centres undefined): the cytotoxicity at 10 µM was -4.87%.

As to `Cc1nc(-c2ccc(Cl)s2)sc1C(=O)NCCCC(N)=O`, the cytotoxicity at 10 µM is -5.6%. `CC(NC(=O)NCCCN1CCc2ccccc2C1)c1nncn1C` (centres undefined): the cytotoxicity at 10 µM is -2.6%.

With `COc1c(C2CCCN2CC(=O)Nc2cc(C)on2)c(C)nn1C` (centres undefined), the cytotoxicity at 10 µM was -1.19%. On to `Cc1ccc(NC(=O)NCCCn2nc3ccccn3c2=O)cc1`, for which the cytotoxicity at 10 µM is -19.1%. For the compound `O=C(COc1ccc(Cl)cc1)N1CCN(c2cnccn2)CC1`, the cytotoxicity at 10 µM is -20.4%. In the case of `Cc1cnc(C(=O)N2CCC(C(=O)c3cc(F)ccc3F)CC2)cn1` it was -5.88%; in that of `Cc1nc(CN2CCCC(NCC(=O)Nc3cccnc3)C2)no1` (centres undefined), 0.0757%; in that of `Cc1ccc(CN2C[C@H](OCCN(C)C)[C@H]3OCCC[C@H]32)o1`, -146%.

Take `O=C1CC2(CCN(Cc3cccnc3)C2)CN1c1cccc(F)c1` (centres undefined): the cytotoxicity at 10 µM was -147%. With `O=c1ccc2c(n1Cc1cccnc1)CCN(Cc1ccoc1)CC2`, the cytotoxicity at 10 µM is -140%. In the case of `CCc1ccc(NS(=O)(=O)C=c2[nH]c(=O)n3cccc3c2=O)cc1` it was 8.45%.

Consider `Cc1nc(C)c(CC(=O)N2C[C@@H]3CC[C@H]2CN(c2cnccn2)C3)s1`, for which the cytotoxicity at 10 µM is 10.1%. For `CCCn1nccc1NC(=O)CN1CCCC1Cn1nc(C)nc1C` (centres undefined), the cytotoxicity at 10 µM was -6.84%.
